Source: PubChem BioAssay (Sanford-Burnham Center for Chemical Genomics)
A selection follows.
Apaf-1 act = activators of human Apaf-1 apoptosome, primary screen, biochemical, DEVD-Rh110 fluorescence, uHTS | Apoptotic protease-activating factor 1 (Homo sapiens), O14727 | activity change, negative = activation, % at 20 µM | 330,000 tested, 0.31% active | Apaf-1 apoptosome caspase-3 activation; stronger effect = lower value;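 active = activity change at or below -40% at 20 µM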
Target sequence (O14727 whole entry, looked up): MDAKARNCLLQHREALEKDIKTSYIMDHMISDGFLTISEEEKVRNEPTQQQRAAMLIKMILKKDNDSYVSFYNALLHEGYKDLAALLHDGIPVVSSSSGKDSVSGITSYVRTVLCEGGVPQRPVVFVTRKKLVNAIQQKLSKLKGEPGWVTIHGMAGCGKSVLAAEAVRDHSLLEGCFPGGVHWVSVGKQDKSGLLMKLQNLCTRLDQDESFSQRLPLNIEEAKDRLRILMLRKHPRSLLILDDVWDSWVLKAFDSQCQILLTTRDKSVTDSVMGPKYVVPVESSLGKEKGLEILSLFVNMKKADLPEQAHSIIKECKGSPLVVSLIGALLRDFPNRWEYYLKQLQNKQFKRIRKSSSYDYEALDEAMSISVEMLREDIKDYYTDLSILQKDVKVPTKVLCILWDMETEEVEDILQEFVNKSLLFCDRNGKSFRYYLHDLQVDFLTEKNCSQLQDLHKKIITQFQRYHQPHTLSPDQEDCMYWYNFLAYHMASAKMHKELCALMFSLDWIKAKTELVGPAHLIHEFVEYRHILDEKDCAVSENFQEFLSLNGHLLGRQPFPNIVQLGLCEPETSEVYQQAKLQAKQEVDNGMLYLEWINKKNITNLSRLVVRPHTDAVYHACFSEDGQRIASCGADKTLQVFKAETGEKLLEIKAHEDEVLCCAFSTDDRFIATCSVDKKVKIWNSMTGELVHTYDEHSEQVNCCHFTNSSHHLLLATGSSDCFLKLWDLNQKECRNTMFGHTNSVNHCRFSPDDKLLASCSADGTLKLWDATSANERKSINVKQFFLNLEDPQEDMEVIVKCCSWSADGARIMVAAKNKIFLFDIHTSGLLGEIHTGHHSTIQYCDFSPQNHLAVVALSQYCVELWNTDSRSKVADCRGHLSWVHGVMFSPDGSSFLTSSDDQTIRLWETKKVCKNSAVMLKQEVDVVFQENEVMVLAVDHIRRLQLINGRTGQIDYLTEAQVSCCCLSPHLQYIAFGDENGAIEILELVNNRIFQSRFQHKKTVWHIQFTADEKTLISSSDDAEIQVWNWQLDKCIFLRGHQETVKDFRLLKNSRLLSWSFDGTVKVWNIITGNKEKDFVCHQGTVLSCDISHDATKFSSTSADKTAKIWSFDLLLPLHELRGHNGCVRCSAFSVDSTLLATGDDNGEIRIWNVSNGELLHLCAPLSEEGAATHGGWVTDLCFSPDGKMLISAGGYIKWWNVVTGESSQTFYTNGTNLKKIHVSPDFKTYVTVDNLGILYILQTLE
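Material: reconstituted apoptosome of Apaf-1, cytochrome c, caspase-9, procaspase-3; times: 30 min preincubation, 50 min reaction, room temperature; measured by: fluorescence, 540 nm emission, 480 nm excitation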
Rh110 act interf = Rh110 fluorescence interference by putative Apaf-1 activators, confirmation, artefact control for Apaf-1 activator project, biochemical, 20 µM; shares compounds with Apaf-1 act; quenched caspase reaction, Ex480/Em540; fluorescence interference (activity change), % at 20 µM, hits read low; 980 tested, under 10 active; AID 504616, 2011;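 active = mean activity change at or below -40% when tested at 20 µM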
Apaf-1 act conf2 = Apaf-1 activators, single-dose retest, confirmation, biochemical, fluorescence, DEVD-Rh110, 20 µM. reconstituted apoptosome caspase-3 activity; stronger effect = lower value. AID 504617, 2011. 980 tested, 5% active. activity change, negative = activation, % at 20 µM. shares compounds with Apaf-1 act;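 active = mean activity change at or below -40%, meaning activation of 40% or more, at 20 µM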
* marks the source's active call; other numbers are inactive results.

SMILES	Apaf-1 act	others
C#CCOCCOCCOCCNc1nc(N2CCN(C(=O)[C@H](CCCCN)n3cc(CCCC)nn3)CC2)nc(N2CCN(C(=O)[C@H](CCCCN)n3cc(CCCC)nn3)CC2)n1	50
O=C1c2cc(F)ccc2-n2c1nc1ccccc1c2=O	63
Cn1c(SCc2ccc(F)cc2)nnc1-c1cnccn1	-156*	Rh110 act interf=4;Apaf-1 act conf2=9
COc1ccc(NC(=O)N2CCCC2C(=O)Nc2ccccc2)cc1 (stereo not given)	-41*	Rh110 act interf=1;Apaf-1 act conf2=13
CC1=NN(c2ccccc2)C(=O)/C1=C\c1cn(CCC#N)nc1-c1ccc(Cl)cc1	80
CCCCNc1c(-c2ccc(SC(C)CC)cc2)nc2cnccn12 (stereo not given)	60
Cc1c(CCO)c(=O)[nH]n1S(=O)(=O)c1cccc(C(F)(F)F)c1	-92*	Rh110 act interf=11;Apaf-1 act conf2=15
NC(N)=N/N=C/c1c(Cl)cccc1Cl	1
O=C(NC1(O)C(=O)c2ccccc2C1=O)c1ccccc1	94
CCN(CC)c1ccc(NC(=O)c2cnn(CC)c2)cc1	-55*	Rh110 act interf=7;Apaf-1 act conf2=11
COc1ccc(/C=C/C(=O)OCC(=O)N2CCCC2)c(OC)c1	-40*	Rh110 act interf=7;Apaf-1 act conf2=15
COc1ccc(-n2nc3cc(N)c(Br)cc3n2)cc1	69
C[C@]12C=CC(=O)C=C1CC[C@@H]1C2=CC[C@]2(C)[C@@H](C(=O)CN3CCN(c4cc(N5CCCC5)nc(N5CCCC5)n4)CC3)CC[C@@H]12	87
CC1(C)Nc2ccc(O)cc2-c2c1ssc2=S	51
OC(c1cc(C(F)(F)F)nc2c(C(F)(F)F)cccc12)C1CCCCN1 (stereo not given)	48
Oc1ccc(NCc2cccc(OCc3ccccc3)c2)cc1	91
Cc1ccc(NC(=O)CNCc2ccccc2)cc1Br	-48*	Rh110 act interf=11;Apaf-1 act conf2=-9
O=C(NC1=C(Nc2ccc(Cl)cc2)C(=O)c2ccccc2C1=O)c1ccccc1	54
Nc1cc2nc3ccccc3oc-2cc1=O	48
Cc1cccc(C(=O)NC2C(=O)NNC2c2ccc(Cl)cc2)c1 (stereo not given)	54
CCOC(=O)c1c2c(n(C)c1C)C(=O)C(=O)c1ccc(Br)cc1-2	96
CSc1ccccc1NC(=O)c1cc(-c2ccc3c(c2)OCO3)on1	-197*	Rh110 act interf=10;Apaf-1 act conf2=8
O=C1Cc2cc(S(=O)(=O)N3CCNCC3)ccc2N1	40
Cc1ccc(NC2=C(N3CCOCC3)C(=O)c3ccccc3C2=O)cc1	59
O=C(Cc1cccc(C(F)(F)F)c1)OCC(=O)N1CCN(S(=O)(=O)c2ccc(Cl)cc2)CC1	51
SMILES	Apaf-1 act	others
Cc1nc(Nc2cnc(/C=C/c3cc(C(=O)Nc4cccc(C(F)(F)F)c4)ccc3C)cn2)cc(N2CCNCC2)n1	75
C/C=N/NC(=O)c1cc(Br)ccc1O	57
CC(=O)Nc1ccc2c(c1)N(C(=O)CN(C)C)c1ccccc1CC2	43
CCOC(=O)c1nn(-c2ccc(C)c(C)c2)c(=O)c2c(N)scc12	56
CCC[C@@H](CN1CCC[C@H]1CN1C(N)=NC[C@@H]1Cc1ccccc1)N1C[C@@H]([C@H](C)CC)N(CCCC2CCCC2)C1=N	77
Cc1cc(C)nc(NC(=O)CSc2nc3ccccc3o2)n1	-71*	Rh110 act interf=0;Apaf-1 act conf2=13
Cc1cc(C)cc(NC(=S)Nc2cccc3cnccc23)c1	98
Cc1[nH]c2ccccc2c1C(C#N)(C#N)C1C(=O)c2ccccc2C1=O	73
CC(C)[N+]1(C)[C@@H]2CC[C@H]1CC(OC(=O)C(CO)c1ccccc1)C2 (stereo not given in full)	-5
Oc1ccc(C=Nc2cccc3ccccc23)c(O)c1	81
